Assay results pooled from the literature.
Each line is one published result; the experiments were not run side by side.
Target: Serine/threonine-protein kinase Nek4 (NEK4, Homo sapiens, UniProt P51957)

Structure (SMILES)	read-out	action	method	tested at	quantity	value
O=c1[nH]c2ccccc2n1C1CCN(Cc2ccc(-c3[nH]c4cc5ncnc5cc4nc3-c3ccccc3)cc2)CC1	cell-free assay			0.5 µM	remaining signal	106%
Cn1cc(-c2cccc(N3CCc4c(sc5c4CC(C)(C)C5)C3=O)c2CO)cc(Nc2ccncn2)c1=O	enzyme activity	inhibitor		1 µM	inhibition	2%
Cc1nn(C)cc1-c1nc2c(N3CCN(Cc4ccc(Cl)cc4)CC3)c(Cl)cnc2[nH]1	binding		competition with immobilised ligand	1 µM	remaining binding	82%
CC(C)(C)c1cc(C=C(C#N)C#N)cc(Br)c1O	enzyme activity	inhibitor		0.5 µM	remaining activity	93.7%
Cn1cc(-c2cc(F)cc(N3CCn4c(cc5c4CCCC5)C3=O)c2CO)cc(Nc2ccc(N3CCN(C4COC4)CC3)cn2)c1=O	enzyme activity	inhibitor		0.1 µM	inhibition	9%
COc1cc(Nc2ncc(F)c(Nc3ccc4c(n3)NC(=O)C(C)(C)O4)n2)cc(OC)c1OC	binding		competition with immobilised ligand	10 µM	inhibition	91%
N#CC1(c2ccccn2)CCN(Cc2cc(C(=O)O)c(=O)n3ccccc23)CC1	cell-free assay		competition with immobilised ligand	1 µM	remaining binding	100%
Nc1ncc(-c2nc(N3CCOCC3)nc(N3CCOCC3)n2)c(C(F)F)n1	binding		competition with immobilised ligand	10 µM	remaining binding	75%
Cn1cncc1[C@@](O)(COc1ccc(C#N)cc1-c1ccc(OC(F)(F)F)cc1)c1ccc(C#N)cc1	cell-free assay		competition with immobilised ligand	1 µM	remaining binding	90%
COc1ncccc1-c1cnn2ccc(N3CCN(C(=O)OC(C)C)CC3)nc12	binding		competition with immobilised ligand	1 µM	remaining binding	87%
